Among the data in PubChem BioAssay AID686939 (The Scripps Research Institute Molecular Screening Center, 2013) are activation values, retold here.

Structures are written as SMILES. Screen size: about 3,500 compounds; about 1,400 (40%) were called active. So high a share suggests a set chosen from earlier hits. A selection follows. A number with no mark means an inactive call.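 The calls were made as follows: active = activation above the solvent-only control well mean plus 3 SD, averaged across control plates (cut at about 5.2% in these data); inactive = the rest.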

This assay can be described thus: GAL4-VP16 luciferase reporter activation, counter-screen for SMARCA2 (BRM) activator project, cell-based, pG5luc, luminescence, high throughput (AID 686939). The conditions noted are these: HEK293 GAL4-VP16 pG5luc reporter, at 9.1 µM, hits give high values, scaled: DMSO wells 0%, SAHA wells 100%. The gist of the method:
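System: 293 cells carrying GAL4-VP16 plus UAS-luciferase reporter. Quantity: 2,500 transfected 293 cells per well. Incubation: 24 h exposure, 37 °C, 5% CO2, One-Glo 15 min RT. Technique: luciferase luminescence after One-Glo reagent addition. Benchmarks: DMSO and SAHA.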
On the technique in general: Reporter assays use an easily measured gene product as a stand-in for the process of interest.
As to `CN(C)C(=S)N=c1ssc(=S)n1Cc1ccco1`, the activation was 11.9% (active). The figure for `CCCn1nc(C(=O)Nc2ccc3nc(C)sc3c2)c2ccccc2c1=O` is -0.78%. For the molecule `COC(=O)c1sc(-c2ccc(C(C)(C)C)cc2)cc1NC(=O)/C=C/C(=O)O`, the activation was 4.46%. The figure for `CN(C)S(=O)(=O)c1ccc2oc(SCC(=O)Nc3ccccc3F)nc2c1` is 13.2% (active). For the molecule `Cc1cc(C(=O)NNC(=S)Nc2ccccc2C)cs1`, the activation was 8.68% (active).

As for `CN(C)C(CNC(=O)c1ccc(OCc2cn3ccccc3n2)cc1)c1ccco1` (stereo unspecified), the activation is 3.42%. Next, `Cc1cc2oc3ccc(NCCC4CCCN4C)cc3c(=O)c2cc1C` (stereo unspecified): 6.3% (active). Next, `COc1ccc(C)cc1S(=O)(=O)N(CC(=O)Nc1cccc([N+](=O)[O-])c1)c1ccc(C)cc1`: -1.27%; `Cc1ccc(F)c(NC(=O)CCc2ccccc2)c1`: 5.92% (active); `COc1ccc(NC(=O)c2sccc2SCC#N)cc1`: 2.71%.

Regarding `Cc1n[nH]c(=O)nc1N/N=C/c1cccs1`, the activation is 2.94%. Regarding `CCOc1cccc2c1OC1(CCCCC1)N1N=C(c3cccnc3)CC21` (stereo unspecified), the activation was 0.45%. Next, `COc1ccc2ccccc2c1CNCc1ccccn1`: 4.06%. Next, `CC(=O)c1sc(NC(=O)c2ccc(C)cc2)nc1C`: 8.83% (active). Next, `CN(C)CCNC(=O)c1cccc(-c2cnc3c(NC=O)cc(-c4cccc(C(F)(F)F)c4)cn23)c1`: 1.42%; `CCCCc1ccc(NC(=S)N2CCCC(CO)C2)cc1` (stereo unspecified): 10.3% (active); `CC(=O)Nc1ccc(Nc2c3ccccc3nc3ccccc23)cc1`: 1.5%. With `CC(C)Cc1nnc(NC(=O)CCNC(=O)c2ccccc2Cl)s1`, the activation was -0.47%. Next, `CCC(C)N(C)C1CCN(C(=S)Nc2ccc(OC)cc2)CC1` (stereo unspecified): 1.62%; `O=C(CCCCCn1c(=S)[nH]c2ccsc2c1=O)NC1CCCCC1`: -0.19%. Next, `CC(=O)c1sc(N/N=C\c2ccc(C)cc2)nc1C`: 6.19% (active). Next, `Cc1cc(-n2cnc(-c3cn(C)nc3C)n2)no1`: 2.79%. Turning to `Cc1cc(=O)[nH]c(N/N=C/c2ccc3c(c2)OCCO3)n1`, the activation was 3.2%. The figure for `COc1cccc(C(=O)Nc2nc3ccc(S(C)(=O)=O)cc3s2)c1` is 5.21% (active); for `CC1(C(=O)NS(=O)(=O)C2CC2)CCCN(C(=O)CSc2ccccc2)C1` (stereo unspecified) it is -0.05%; for `O=C(CCCc1ccccc1)NCc1ccccc1` it is 2.83%.

Regarding `Cc1ccnc(NC(=O)C2CCN(S(=O)(=O)c3c(C)c(C)cc(C)c3C)CC2)c1`, the activation was 1.57%.

Consider `O=C(CSc1nc2ccccc2[nH]1)c1cccs1`, for which the activation was 13.1% (active). The figure for `O=C(c1cc(-c2ccc(O)cc2)on1)N1CCOCC1` is 6.96% (active); for `COCn1c(COc2ccccc2)nc2ccccc21` it is 3.98%. The figure for `CCOC(=O)Nc1ccc(NC(=O)OCC)cc1` is 2.67%; for `Cc1ccsc1-c1nc(CSCC(=O)NCCN2CCCC2)c(C)o1` it is 0.41%; for `Cc1cc(C)n2nc(CNS(=O)(=O)c3c(F)c(F)c(F)c(F)c3F)nc2n1` it is 1.55%. Next, `O=C(Nc1ccc(F)cc1)c1cc2c(s1)CCCC2`: 10.8% (active).

`Cc1ccc(-n2c(SCC(=O)N3CCC(C(=O)O)CC3)nc3ccccc3c2=O)cc1C`: the activation was 4.53%. The figure for `COc1ccc(C(=O)N/N=c2\oc3ccccc3cc2C(N)=O)cc1` is 2.08%; for `COc1cc(CN2CCC(C(N)=O)CC2)ccc1OCc1ccccc1` it is 8.4% (active); for `CCCCCCOC(=O)NCC(O)c1ccccc1` (stereo unspecified) it is 9.46% (active).

With `CCNC(=S)N1CCN(c2ncccn2)CC1`, the activation is -0.27%.

Take `O=C(N[C@H]1CC[C@H](CC(=O)N2CCCCC2)O[C@@H]1CO)c1cccc(F)c1`: the activation is 0.09%. Consider `O=C(O)c1ccc(COc2c(F)c(F)cc(F)c2F)o1`, for which the activation was -0.39%. As for `CCOC(=O)C(C)n1cnc2c(nnn2-c2cccc(OC)c2)c1=O` (stereo unspecified), the activation is 4.04%.

Turning to `Cc1cccc(-n2c(O)c(C=Nc3ccccc3N)c(=O)[nH]c2=O)c1`, the activation was 6.14% (active).

`O=C1Cc2cc(S(=O)(=O)Nc3cccc(F)c3)ccc2N1`: the activation is 1.09%. The figure for `O=C(Nc1nnc(CCc2ccccc2)s1)C1CCCO1` (stereo unspecified) is 0.86%. Next, `COc1ccc(C(=O)NC2=NCCS2)c(OC)c1`: 12.2% (active); `CC(=O)c1ccc(NC(=O)c2sc3nc4n(c(=O)c3c2C)CCCCC4)cc1`: 9.18% (active); `CCOC(=O)c1sc2nc(CSc3ccccc3)[nH]c(=O)c2c1C`: 0.23%.

For the molecule `O=C(NC1CCCC1)C(=O)c1c[nH]c2ccccc12`, the activation is 6.44% (active). As to `O=C(Cn1ncc(N2CCCC2)c(Br)c1=O)c1ccc(Cl)cc1`, the activation is 5.53% (active). With `CC(=O)c1cccc(-c2cnc3c(NC=O)cc(-c4ccc(N5CCN(C)CC5)cc4)cn23)c1`, the activation is 2.83%. The figure for `Cc1nnc(NC(=O)Cn2c(=O)sc3ccccc32)s1` is 0.78%; for `Cc1cccc(CSc2ccc(-c3cccs3)nn2)c1` it is 3.46%. The figure for `CN(C)CCNC(=O)c1ccc(Cl)c2cc3ccccc3nc12` is 10.7% (active); for `CC(=O)Oc1ccc(C(=O)Nc2nccs2)cc1` it is 5%. Next, `Cc1noc(C)c1/C=N/Nc1ccc2ccccc2n1`: 11.4% (active). Turning to `Cc1ccc(N/C=C/C(=O)c2ccccc2)cc1C`, the activation was 6.49% (active). As for `Oc1cccc2ccc(/C=C/c3ccc(Br)s3)nc12`, the activation was 8.85% (active). Next, `O=C(O)c1cccc(N=NN2CCCCCC2)c1`: 13.9% (active). As for `COCC1CCN(C(=O)C2CCC(=O)N(Cc3cccc(C(F)(F)F)c3)C2)CC1` (stereo unspecified), the activation was 1.34%. The figure for `Cc1cc(C)nc(Nc2n[nH]c(-c3ccccc3N)n2)n1` is 12.3% (active). The figure for `Cn1sc(=O)c2cc(S(=O)(=O)NC3CC3)ccc21` is 1.24%; for `COc1cccc(OCCOc2cccc(/C=N/n3cnnc3)c2)c1` it is 6.43% (active); for `CC(C)(C)NC(=O)C(CCc1ccccc1)n1c(=O)c(-c2ccccc2)nc2ccccc21` (stereo unspecified) it is 0.34%.

Consider `COC(=O)Cc1nnn2c1[C@H](C)[C@H](c1ccccc1[N+](=O)[O-])OCC2`, for which the activation is 1.5%. The figure for `CN1CCN(CCCNC(=O)c2ccc(/C=C3\Oc4ccccc4N(Cc4ccc(Cl)cc4)C3=O)cc2)CC1` is 2.16%.
